Data taken from paper PMC4774891 (Pharmaceutical research, 2015).

Experiments:
[1] = system: A431 epidermoid carcinoma subcutaneous xenograft; assay: Anticancer study in A431 subcutaneous xenograft model; type: in vivo, Nu/nu mice; details: 50 mg/kg daily orally, 4 weeks; vehicle control 6663.01 ±1113.23
[2] = Oral pharmacokinetic study; type: in vivo, Sprague Dawley rats; details: rat
A431 tumors = assay: IHC analysis of A431 tumors; type: in vivo, Nu/nu mice; details: untreated control 34.00±6.26
In vitro drug release = type: physicochemical; details: PBS 1% Volpo pH 6.8, 37°C
Procedure, shortened: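 Equal drug amounts (free drug, spray-dried formulation, or physical mixture) suspended in 500 ml PBS with 1% Volpo, pH 6.8. USP type II paddle, 50 rpm, 37±0.5°C, followed over 48 h.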

VEGF = VEGF estimation by ELISA in serum and tumor lysates; type: in vivo, Nu/nu mice
Chronic toxicity = type: in vivo; details: 4 weeks daily oral
[3] = free drug; cited from earlier work
[4] = Caco-2 permeability study; details: human, Caco-2, pH 5.8
[5] = Sprague Dawley, plasma, po, 50 mg/kg

## COc1cc2ncnc(Nc3ccc(F)c(Cl)c3)c2cc1OCCCN1CCOCC1 [Gef free drug, Gefitinib]
[1]
  final tumor volume: 3534.49±896.16 mm^3
[2]; 50 mg/kg orally
  CL: 1.9 ± 0.0408 mL/day/kg
  Vss: 0.00045 ± 0.00022 L/kg
  maximum plasma concentration (approximate molar): approximately 0.55 μM
[2]; [5]
  AUC(0-inf): 1.34 ± 0.244 µg·h/mL
  Cmax: 0.248 ± 0.0895 µg/mL
  MRT: 8.85 ± 1.83 h
  Tmax: 1.25 ± 0.25 h
  half-life: 7.46 ± 1.75 h
A431 tumors
  cleaved caspase 3 positive apoptotic cells/field: 145.33±28.44 cells/field
In vitro drug release
  drug released after 48 h: 16%
VEGF; serum, control 572.90±38.51
  VEGF level in serum: 336.40 ± 55.84 pg/mL
VEGF; tumor lysates, control 355.35± 49.93
  VEGF level in tumor lysates: 175.65±25.76 pg/mg protein
Chronic toxicity
  body weight change: no change in the body weights
[3]
  aqueous solubility: less than 1 mg/ml
[4]
  Papp A→B at 120 min, 100 μM: 3.4 ± 0.9 nm/s

## lucifer yellow
Caco-2 cell monolayers
  average permeability (paracellular control): < 1.5 nm/s
